Columns and labels:
LC3, p62 = assay type: cell-based, human; settings: 0.5 μM WX8, all four cell lines
[1] = system: 8 normal fibroblast cell lines; assay: Cell survival after 3 days, viable cell count with FACS; assay type: cell-based, human; settings: read-out: median IC50 (concentration that cause 50% reduction in cell survival), 3 days of treatment
MCF10A cells = assay: Cell survival of MCF10A cells after p38MAPK siRNA depletion; assay type: cell-based, human; settings: 0.5 μM WX8, 3 days
SW480 cells = assay: Cell survival, dead cells and proliferation of SW480 cells; assay type: cell-based, human; settings: SW480, 0.125 μM WX8 and/or 5 μM SB202190
[2] = system: HCT116 and A375 (sensitive), WI38 and Hs27 (resistant) cell lines; assay: Cell survival, sensitive versus resistant cell lines; assay type: cell-based, human
Cathepsin D = Cathepsin D maturation in SW480 cells; assay type: cell-based, human; settings: SW480, 0.125 μM WX8 with or without 5 μM SB202190
How it was run: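 SW480 cells were cultured for the indicated times with 0.125 μM WX8, 5 μM SB202190, or both, each diluted 1:1,000 from DMSO stocks, with DMSO as vehicle. Cells were trypsinized and pooled with unattached cells, then lysed in SDS sample buffer. Precursor and mature Cathepsin D were immunoblotted (nitrocellulose, peroxidase secondary, chemiluminescence) and quantified by densitometry of low-exposure images.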

12 cancer lines = assay: Cell survival after 3 days, viable cell count with FACS; assay type: cell-based, human; settings: read-out: median IC50 (concentration that cause 50% reduction in cell survival), 3 days of treatment
LC3, p62, LAMP2 = assay: Immunoblot time course of autophagy-degraded proteins in SW480 cells; assay type: cell-based, human; settings: for p62 accumulation, p38MAPK inhibitor alone: SW480, 1 or 3 days
[3] = system: SW480 colon adenocarcinoma xenografts; assay: SW480 xenograft in nude mice; settings: for reduction of tumor growth: 20 mg/kg WX8 and/or 12.5 mg/kg SB202190, day 22; for Ki-67 positive tumor cells: tumor sections
[4] = SW480, 0.125 μM WX8 and/or 5 μM SB202190
[5] = 20 mg/kg WX8 and/or 12.5 mg/kg SB202190

| Structure (SMILES) | Total LC3 and the LC3-II/I ratio (LC3, p62) | p62 level (LC3, p62) | IC50 [1] | reduction of cell survival (MCF10A cells; control siRNA-transfected cells) | reduction of cell survival (MCF10A cells; highest levels of p38MAPK depletion) | effect on proliferation (cell divisions per day) over time (SW480 cells) | difference in sensitivity to WX8 between sensitive and resistant cell lines [2] | day at which active Cathepsin D reappeared (Cathepsin D) | IC50 (12 cancer lines) | LAMP2 level increase (LC3, p62, LAMP2; [4]) | p62 level increase (LC3, p62, LAMP2; [4]) | time course of LC3 and p62 protein levels (LC3, p62, LAMP2; [4]) | total LC3 protein accumulation above initial levels (LC3, p62, LAMP2; [4]) | reduction of tumor growth ([3]; daily intraperitoneal) | Ki-67 positive tumor cells [3, 5] | p62 accumulation, p38MAPK inhibitor alone (LC3, p62, LAMP2) | adverse effects (mouse behavior, body weight) ([3]; daily intraperitoneal, 20 mg/kg WX8 and/or 12.5 mg/kg SB202190) |
| --- | --- | --- | --- | --- | --- | --- | --- | --- | --- | --- | --- | --- | --- | --- | --- | --- | --- |
| C(=N\Nc1nc(Nc2ccccc2)nc(N2CCOCC2)n1)/c1c[nH]c2ccccc12 [WX8] | increased | p62 accumulation | 2700 nM | 20% | 65% | reduced proliferation for up to two days | approximately 16 fold | 3 days | 200 nM | about 3 fold | about 3 fold | peaked on day 2 | 5 fold | 22% | about 75% |  |  |
| Oc1ccc(-c2nc(-c3ccncc3)c(-c3ccc(F)cc3)[nH]2)cc1 [SB202190] |  |  |  |  |  | reduced proliferation for up to two days |  |  |  | about 3 fold | about 3 fold |  | 2 fold | 28% | about 75% | caused accumulation of p62 | No adverse effects were apparent |
| CC(C)(C)Cn1c(N)nc2ccc(-c3[nH]c(C(C)(C)C)nc3-c3ccc(F)cc3)nc21 [LY2228820] |  |  |  |  |  |  |  |  |  |  |  |  |  |  |  | caused accumulation of p62 |  |

— PMC8178204 (Cancer research, 2021)
